According to ChEMBL document CHEMBL1131181, “Abasic analogues of TSAO-T as the first sugar derivatives that specifically inhibit HIV-1 reverse transcriptase” (J Med Chem, 1998):

How the values were obtained:
MT4 [1] = assay: Cytostatic concentration test against mock infected human cells of MT-4 cell line; assay type: functional
Outline: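 MT-4 cells at 5 × 10⁵ cells/mL, mock-infected, combined with compound dilutions and held 5 days at 37 °C. Viable cells were counted in a blood-cell-counting chamber after Trypan blue staining. CC₅₀ is the concentration that cuts the viable cell number by 50%.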

[2] = test system: Human immunodeficiency virus 1; assay: compound was tested for antiviral activity against HIV-1 (3B) in MT-4 cell line, activity expressed as concentration required to protect 50% of the virus-infected cells against destruction by the virus.; assay type: functional, organism-based; conditions: Human immunodeficiency virus 1, MT4
MT4 [3] = assay: compound was tested for antiviral activity against HIV-2 ([…]) in MT-4 cell line, activity expressed as concentration required to protect 50% of the virus-infected cells against destruction by the virus.; assay type: functional, cell-based; conditions: Homo sapiens
[4] = test system: Human immunodeficiency virus 1; assay: In vitro antiviral activity against HIV-1 (IIIB) in CEM (human leukemia) cells.; assay type: functional, organism-based; conditions: Human immunodeficiency virus 1, CCRF-CEM
Outline: (§1)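 CEM cells at 250 000 cells/mL were infected with HIV-1(III_B) or HIV-2(ROD) at 100 CCID₅₀/mL, then added to compound dilutions. After 4 days at 37 °C, cultures were scored for syncytium formation. EC₅₀ is the concentration that inhibits syncytium formation by 50%.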

[5] = test system: Human immunodeficiency virus 2; assay: In vitro antiviral activity against HIV-2 (ROD) in CEM (human leukemia) cells.; assay type: functional, organism-based; conditions: Human immunodeficiency virus 2, CCRF-CEM; outline: as §1
CCRF-CEM = assay: compound was tested for cytostatic concentration against mock infected cells of CEM cell line; assay type: functional; conditions: Homo sapiens
Outline: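 Uninfected CEM cells at 250 000 cells/mL were cultured with compound dilutions for 4 days at 37 °C. CC₅₀ is the concentration that inhibits CEM cell proliferation by 50%.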

Structure (SMILES) | CC50 (MT4 [1]) | EC50 [2] | EC50 (MT4 [3]) | EC50 [4] | EC50 [5] | CC50 (CCRF-CEM)
COC1OC(CO[Si](C)(C)C(C)(C)C)C2(OS(=O)(=O)C=C2N)C1O[Si](C)(C)C(C)(C)C (stereo not given) | > 200 µM | 21 µM | > 200 µM | – | – | –
CCNC(=O)N[C@@H]1O[C@H](CO[Si](C)(C)C(C)(C)C)[C@@]2(OS(=O)(=O)C=C2N)[C@H]1O[Si](C)(C)C(C)(C)C.CCNC(=O)N[C@H]1O[C@H](CO[Si](C)(C)C(C)(C)C)[C@@]2(OS(=O)(=O)C=C2N)[C@H]1O[Si](C)(C)C(C)(C)C | 19 µM | > 10 µM | > 10 µM | > 10 µM | > 10 µM | 20 µM
CC(C)(C)[Si](C)(C)OC[C@H]1O[C@@H](OCc2ccccc2)[C@H](O[Si](C)(C)C(C)(C)C)[C@]12OS(=O)(=O)C=C2N | 12 µM | 4.9 µM | > 6.4 µM | > 6.4 µM | > 6.4 µM | 11 µM
CC(C)(C)[Si](C)(C)OC[C@H]1O[C@H](NC(=O)Nc2ccccc2)[C@H](O[Si](C)(C)C(C)(C)C)[C@]12OS(=O)(=O)C=C2N | 4.3 µM | 0.59 µM | > 2 µM | 0.65 µM | > 2 µM | 4.2 µM
CC(C)(C)[Si](C)(C)OC[C@H]1O[C@H](NC(=O)NC(=O)c2ccccc2)[C@H](O[Si](C)(C)C(C)(C)C)[C@]12OS(=O)(=O)C=C2N | > 250 µM | > 250 µM | > 250 µM | > 250 µM | > 250 µM | 24 µM
CSc1ccc(NC(=O)N[C@@H]2O[C@H](CO[Si](C)(C)C(C)(C)C)[C@@]3(OS(=O)(=O)C=C3N)[C@H]2O[Si](C)(C)C(C)(C)C)cc1 | 29 µM | 4.5 µM | > 10 µM | 5 µM | > 10 µM | 22 µM
COC(=O)c1ccccc1NC(=O)N[C@H]1O[C@H](CO[Si](C)(C)C(C)(C)C)[C@@]2(OS(=O)(=O)C=C2N)[C@H]1O[Si](C)(C)C(C)(C)C | 26 µM | 5.3 µM | > 10 µM | 4.5 µM | > 10 µM | 22 µM
C=C(C)C(=O)NC(=O)N[C@@H]1O[C@H](CO[Si](C)(C)C(C)(C)C)[C@@]2(OS(=O)(=O)C=C2N)[C@H]1O[Si](C)(C)C(C)(C)C | 8.6 µM | 0.59 µM | > 6.5 µM | 0.56 µM | > 6.5 µM | 6.1 µM
CC(C)(C)[Si](C)(C)OC[C@H]1O[C@@H](NC(N)=O)[C@H](O[Si](C)(C)C(C)(C)C)[C@]12OS(=O)(=O)C=C2N | > 250 µM | 90 µM | > 250 µM | 90 µM | > 50 µM | > 250 µM
CC(=O)N[C@H]1O[C@H](CO[Si](C)(C)C(C)(C)C)[C@@]2(OS(=O)(=O)C=C2N)[C@H]1O[Si](C)(C)C(C)(C)C | 16 µM | > 8 µM | > 8 µM | > 8 µM | > 8 µM | –
COC(=O)c1ccccc1NC(=O)N[C@@H]1O[C@H](CO[Si](C)(C)C(C)(C)C)[C@@]2(OS(=O)(=O)C=C2N)[C@H]1O[Si](C)(C)C(C)(C)C | 17 µM | 3.1 µM | > 2 µM | > 2 µM | > 2 µM | 3.8 µM
CC(C)(C)[Si](C)(C)OC[C@H]1O[C@@H](NC(=O)Nc2ccccc2)[C@H](O[Si](C)(C)C(C)(C)C)[C@]12OS(=O)(=O)C=C2N | 14 µM | 5.1 µM | > 10 µM | > 10 µM | > 10 µM | 10 µM
CC(C)(C)[Si](C)(C)OC[C@H]1O[C@@H](NC(=O)NC(=O)c2ccccc2)[C@H](O[Si](C)(C)C(C)(C)C)[C@]12OS(=O)(=O)C=C2N | 90 µM | 16 µM | > 50 µM | 7 µM | > 50 µM | 48 µM
C=C(C)C(=O)NC(=O)N[C@H]1O[C@H](CO[Si](C)(C)C(C)(C)C)[C@@]2(OS(=O)(=O)C=C2N)[C@H]1O[Si](C)(C)C(C)(C)C | 2.7 µM | > 1.3 µM | > 1.3 µM | > 6.5 µM | > 6.5 µM | 6.4 µM
CSc1ccc(NC(=O)N[C@H]2O[C@H](CO[Si](C)(C)C(C)(C)C)[C@@]3(OS(=O)(=O)C=C3N)[C@H]2O[Si](C)(C)C(C)(C)C)cc1 | 17 µM | 4.2 µM | > 10 µM | > 2 µM | > 2 µM | 6.4 µM
CC(C)(C)[Si](C)(C)OC[C@H]1O[C@@H](OCc2ccccc2)[C@H](O[Si](C)(C)C(C)(C)C)[C@@]12OS(=O)(=O)C=C2N | 13 µM | 4.6 µM | > 6.4 µM | > 6.4 µM | > 6.4 µM | 11 µM
CC(=O)N[C@@H]1O[C@H](CO[Si](C)(C)C(C)(C)C)[C@@]2(OS(=O)(=O)C=C2N)[C@H]1O[Si](C)(C)C(C)(C)C | 13 µM | 2.6 µM | > 8 µM | 2.6 µM | > 8 µM | –
CC(C)(C)[Si](C)(C)OC[C@H]1O[C@H](NC(N)=O)[C@H](O[Si](C)(C)C(C)(C)C)[C@]12OS(=O)(=O)C=C2N | > 250 µM | > 250 µM | > 250 µM | 57 µM | > 50 µM | 203 µM
CC(C)(C)[Si](C)(C)OC[C@H]1O[C@@H](n2ccc(=O)[nH]c2=O)[C@H](O[Si](C)(C)C(C)(C)C)C12OS(=O)(=O)C=C2N (stereo not given in full) | 13 µM | 0.18 µM | > 20 µM | – | – | –
Cc1cn([C@@H]2O[C@H](CO[Si](C)(C)C(C)(C)C)C3(OS(=O)(=O)C=C3N)[C@H]2O[Si](C)(C)C(C)(C)C)c(=O)[nH]c1=O (stereo not given in full) | 14 µM | 0.06 µM | > 20 µM | 0.06 µM | > 20 µM | –
CC(C)(C)[Si](C)(C)OC[C@H]1O[C@@H](N=[N+]=[N-])[C@H](O[Si](C)(C)C(C)(C)C)[C@]12OS(=O)(=O)C=C2N | > 200 µM | > 200 µM | > 200 µM | > 200 µM | > 200 µM | > 200 µM
CC(C)(C)[Si](C)(C)OC[C@H]1O[C@@H](NC(=S)Nc2ccccc2)[C@H](O[Si](C)(C)C(C)(C)C)[C@]12OS(=O)(=O)C=C2N | 3.7 µM | > 2 µM | > 2 µM | > 2 µM | > 2 µM | 4.1 µM
CC(C)(C)[Si](C)(C)OC[C@H]1O[C@@H](N)[C@H](O[Si](C)(C)C(C)(C)C)[C@]12OS(=O)(=O)C=C2N | 21 µM | > 10 µM | > 10 µM | > 10 µM | > 10 µM | 16 µM
CC(=O)NC(=O)N[C@@H]1O[C@H](CO[Si](C)(C)C(C)(C)C)[C@@]2(OS(=O)(=O)C=C2N)[C@H]1O[Si](C)(C)C(C)(C)C | 26 µM | 0.89 µM | > 10 µM | 0.65 µM | > 10 µM | 15 µM
CC(C)(C)[Si](C)(C)OC[C@H]1O[C@@H](N2CCC(=O)NC2=O)[C@H](O[Si](C)(C)C(C)(C)C)[C@]12OS(=O)(=O)C=C2N | 21 µM | 0.92 µM | > 2 µM | 0.31 µM | – | 19 µM
